CXCR6 block – blocks human CXCR6 beta-arrestin recruitment. O00574. CHO-K1 PathHunter CXCR6 beta-arrestin, luminescence. inhibition, % at 20 µM. 360,000 compounds, 0.36% hits. AID 602244; in the data active = inhibition above about 34%, passing the limit was not always enough;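 note: antagonist mode with CXCL16 agonist at 10 nM final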
APJ ag – activates the human apelin receptor APJ; P35414; CHO-K1 APJ PathHunter beta-arrestin, luminescence; 0% DMSO wells, 100% apelin; activation, % at 20 µM; 330,000 compounds, 0.11% hits; AID 2520;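 active = activation more than six SD over the plate average, tested at 20 µM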
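Assay system: CHO-K1 cells stably expressing ProLink-tagged human APJ and arrestin–beta-gal acceptor. Compound dosing: 20 µM single point, 1% DMSO. Times: 16-18 h seeding, 90 min dark compound exposure, 60 min detection. Detection: beta-gal luminescence. Evaluation: APJ–arrestin association signal. Controls: negative DMSO alone, positive Apelin-13 at 10 nM.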
APJ antag – blocks the human apelin receptor APJ. P35414. CHO-K1 APJ beta-arrestin complementation, luminescence. inhibition, % at 20 µM. 330,000 compounds, 0.32% hits;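 active = inhibition above about 40% at 20 µM, limit read from the data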;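 note: cells challenged with 10 nM apelin-13 agonist together with compound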
EBI2 block – blocks human EBI2 receptor beta-arrestin signaling | EBI2 beta-arrestin recruitment, luminescence, 7a,25-OHC stimulated | inhibition, % at 5 µM | 360,000 compounds, 0.81% hits | P32249; in the data active = inhibition above about 38%;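 note: enzyme fragment complementation signal reports receptor beta-arrestin coupling in cells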
Target sequence (P32249 whole entry, looked up, the tested form may be a part): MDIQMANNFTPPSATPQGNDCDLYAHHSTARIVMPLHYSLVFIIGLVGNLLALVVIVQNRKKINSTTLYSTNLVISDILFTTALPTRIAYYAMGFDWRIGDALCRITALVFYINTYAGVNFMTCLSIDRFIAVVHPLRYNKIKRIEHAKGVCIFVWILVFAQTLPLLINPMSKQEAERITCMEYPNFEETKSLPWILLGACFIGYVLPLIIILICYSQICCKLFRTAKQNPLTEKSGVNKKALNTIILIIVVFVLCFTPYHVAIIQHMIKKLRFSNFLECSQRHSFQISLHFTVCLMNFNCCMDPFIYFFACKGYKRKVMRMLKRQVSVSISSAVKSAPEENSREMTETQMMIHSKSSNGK
CCR6 antagonist – CCR6 (human) receptor antagonism. P51684. CHO-K1 CCR6 PathHunter beta-arrestin, luminescence, CCL20-stimulated. inhibition, % at 20 µM. 340,000 compounds, 0.49% hits;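 active = compounds whose inhibition of the agonist-driven luminescence signal at 20 µM reaches about 50%, limit read from the data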;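 note: cells stimulated with CCL20 at 14 nM final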
APJ antag conf – APJ receptor antagonism confirmation. shares compounds with APJ antag. APJ beta-arrestin recruitment, luminescence, antagonist mode. inhibition, % at 20 µM. 950 compounds, 66% hits. AID 2766; in the data active = inhibition above about 50%
A number is an active result; 0 = inactive; - = no result shown. An excerpt weighted towards active compounds, which were near 1.5% of everything screened.

SMILES	CXCR6 block	APJ ag	APJ antag	EBI2 block	CCR6 antagonist	APJ antag conf
C/C(=N\Nc1nc2ccccc2s1)c1cccs1	0	0	0	0	0	-
O=C1C=C(c2ccc(Cl)c(C(F)(F)F)c2)C[C@@H](c2ccc(F)cc2)C1	0	0	0	0	0	-
O=C(NNc1c2ccccc2nc2ccccc12)c1ccc(O)cc1	0	0	41	0	57	69
COc1ccnc(CSC(N)=Nc2ccccc2C(F)(F)F)c1	0	0	0	0	0	-
COc1cc(NC(=O)N2CCc3nc(NCc4cccc(Oc5ccccc5)c4)ncc3C2)cc(OC)c1OC	0	-	-	0	-	-
O=C(NCC1CCCCC1)C12CN(Cc3ccccc3)CC1C(c1cccc([N+](=O)[O-])c1)=NO2 (stereo not given)	0	0	0	0	0	-
COc1cc(/C=C(\C#N)c2nc3ccccc3s2)cc([N+](=O)[O-])c1O	44	0	51	0	60	88
CCCCN(C)CCNC(=O)CN1C(=O)CSc2ccc(S(=O)(=O)N3CCCCC3)cc21	0	0	49	0	0	0
O=C(CN1C(=O)C2C3CC(C(Br)C3Br)C2C1=O)OCC(=O)c1cccc([N+](=O)[O-])c1 (stereo not given)	0	0	44	0	0	59
O=C(NCc1ccc(F)cc1)c1cc(C2CCCN(C(=O)c3ccc4ccccc4c3)C2)on1 (stereo not given)	0	-	-	0	-	-
COc1cc(/C=C/C(=O)CC(=O)/C=C/c2ccc(O)c(OC)c2)ccc1O	0	0	62	0	66	93
COC(=O)c1sc(N)c(C(=O)OC)c1COC(=O)c1c(C)noc1C	58	0	46	0	70	96
C[C@H](CO)N1C[C@H](C)[C@@H](CN(C)S(=O)(=O)c2ccc3c(c2)OCCCO3)OCc2cn(nn2)CCCC1=O	0	-	-	0	-	-
O=S(=O)(O)c1cccc(N=Nc2c(O)ccc3ccccc23)c1	0	0	49	0	0	58
O=C(O)c1ccc(Nc2ccc([N+](=O)[O-])c3nonc23)cc1	0	0	42	0	59	76
O=C(Cc1ccccc1)NCC(=O)OCC(=O)c1cccc([N+](=O)[O-])c1	0	0	46	0	53	68
COc1ccc(S(=O)(=O)NC(C)C(=O)Nc2ccc3c(c2)OCCO3)cc1OC (stereo not given)	0	0	47	0	0	0
CCN(CC)c1ccc(C=C2C(=O)OC3(CCCCC3)OC2=O)cc1	0	0	0	0	0	-
COc1cc(/C=N/NS(=O)(=O)c2ccc(C)c([N+](=O)[O-])c2)cc([N+](=O)[O-])c1O	0	0	50	0	0	60
Cc1c(NC(=O)CSc2nnc(-c3ccccc3F)o2)c(=O)n(-c2ccccc2)n1C	0	-	-	0	-	-
O=C(Nc1cc(Cl)ccc1N1CCOCC1)c1ccc(Br)o1	0	0	0	0	0	-
O=C(NC(c1ccccc1)c1ccsc1)C1CCN(Cc2ccc(Oc3ccccc3)cc2)CC1 (stereo not given)	0	-	-	0	-	-
O=C(/C=C/c1ccc2c(c1)OCO2)N1CCN(c2n[nH]c(=O)[nH]c2=O)CC1	0	0	0	0	0	-
O=C(c1ccco1)C(O)c1ccco1 (stereo not given)	0	0	52	0	58	98
CCCCCC(=O)N1C[C@@H](O)[C@H](n2cc(COC(=O)c3ccccc3)nn2)C[C@@H]1c1ccc(OC)cc1	0	-	-	0	-	-
SMILES	CXCR6 block	APJ ag	APJ antag	EBI2 block	CCR6 antagonist	APJ antag conf
Cc1ccc(N2C(=O)C(Cc3ccc(O)cc3)NC2=S)cc1C (stereo not given)	0	0	67	0	0	0
Cc1ccc(C(=O)NN2C(=O)/C(=C/c3cn(C)c4ccccc34)SC2=S)cc1	0	-	-	0	0	-
Cc1nn(-c2ccccn2)c2c1C(c1c(F)cccc1Cl)C1=C(N2)c2ccccc2C1=O (stereo not given)	-	0	0	-	-	-
CCN(CC)c1nc(C)c(C(=S)Nc2cc([N+](=O)[O-])ccc2Cl)s1	42.2	0	40.1	0	57.0	100.1
O=C(COC(=O)c1cccnc1Cl)c1ccc(Cl)cc1Cl	0	0	58	0	0	60
COc1cc(/C=C2/C(=O)NN(c3ccc(Cl)cc3)C2=O)cc(OC)c1O	0	0	41	0	0	0

Screening data from PubChem.
